Hits are enriched below; roughly 4.5% of the tested compounds scored in any of these assays.
HCV NS3 hel inh: blocks Hepatitis C virus NS3 helicase unwinding | NS3 helicase DNA unwinding, Cy5 molecular beacon fluorescence | inhibition, % at 10.9 µM | 290,000 compounds, 0.56% hits | AID 1800;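 active = inhibition above the mean of all tested compounds plus 3 SD, set per campaign, cut at about 35% in these data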;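 note: 0% = DMSO wells and 100% = thioflavine S control wells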
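test system = hepatitis C virus NS3 helicase domain fragment enzyme | reagent = annealed dual-labelled DNA beacon duplex, ATP-started | times = 1 h at 25 °C | detection = Cy5 fluorescence, 0 and 60 min reads | read-out basis = percent inhibition from t60/t0 fluorescence ratio | control set = DMSO and thioflavine S | replication = one well per compound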
UPR XBP1 act: activators of adaptive arm of unfolded protein response (XBP1). 330,000 compounds, 0.33% hits. CHO-XBP1 luciferase reporter, IRE1-XBP1 UPR activation, luminescence; percent of tunicamycin response, DMSO as zero. activation, % at 20 µM;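 active = versus positive control, 20 µM dose yields 30% or more activation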;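 note: 100% = tunicamycin at 10 µg/mL and 0% = DMSO only wells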
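Material: IRE1-XBP1 luciferase reporter CHO line / Quantity: one thousand reporter cells per well / Buffer or medium: F12 with 10% serum / Compound: 20 µM single concentration, DMSO 1% / Times: 6 h treatment, 37 °C / Detection: Steady-Glo luciferase glow luminescence, 10 min after reagent addition / Benchmarks: tunicamycin high, DMSO low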
CHOP inh: blocks CHOP induction under ER stress. CHO-K1 CHOP-promoter luciferase, tunicamycin-induced, 15-18 h. 220,000 compounds, 3.8% hits. inhibition, % at 10 µM;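 active = compounds that reduced the stress-induced luciferase reporter signal by more than about 70% of percent inhibition, limit read from the data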;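 note: 0% = tunicamycin plus vehicle and 100% = wells without tunicamycin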
PfM18AAP inh-1: blocks P. falciparum M18 aspartyl aminopeptidase; recombinant PfM18AAP, H-Glu-NHMec fluorogenic cleavage; inhibition, % at 7.35 µM; 290,000 compounds, 1.2% hits; AID 1822;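 active = inhibition above the campaign mean inhibition over all tested compounds plus 3 SD, cut at about 28% in these data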;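 note: 0% = plate median of test compound wells and 100% = 2 mM ZnCl2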
UPR CHOP act: activators of apoptotic arm of unfolded protein response (CHOP); CHO-CHOP luciferase reporter, UPR activation, luminescence; percent of tunicamycin response over DMSO baseline; activation, % at 10 µM; AID 449763; 330,000 compounds, 0.34% hits;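 active = at 10 µM dose, activation of 40% or more, normalized to positive control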;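 note: 100% = tunicamycin at 10 µg/mL and 0% = DMSO alone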
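Material: CHO-CHOP cells, stable luciferase reporter of PERK-eIF2a-CHOP signalling; quantity: 500 reporter cells seeded per well; buffer or medium: F12 medium containing 10% fetal bovine serum; compound: one dose, 10 µM in 0.5% DMSO; incubation: 6 h compound treatment, 37 °C; measured by: Steady-Glo luciferase luminescence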
p97 ATPase inh: blocks human p97 ATPase activity. recombinant p97 ATPase, Kinase-Glo ATP luminescence, 3 h. P55072. inhibition, % at 8 µM. 220,000 compounds, 0.42% hits; in the data active = inhibition above about 15%;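 note: 0% = DMSO vehicle and 100% = wells lacking enzyme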
PfM18AAP inh-2: confirmation of Plasmodium falciparum M18 aspartyl aminopeptidase inhibitors; shares compounds with PfM18AAP inh-1; recombinant PfM18AAP, H-Glu-NHMec fluorogenic cleavage; inhibition, % at 7.35 µM; 2,400 compounds, 28% hits;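 active = mean inhibition over replicate wells above the hit cutoff set for the earlier primary screen, cut at about 29% in these data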;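 note: 0% = median of test compound wells and 100% = 2 mM ZnCl2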
CTSL1 counter: counter-screen for PFM18AAP inhibitors: confirmation of human cathepsin L inhibitors. shares compounds with PfM18AAP inh-1. purified cathepsin L1, Z-Leu-Arg-MCA fluorescence. inhibition, % at 5.96 µM. 2,400 tested, under 10 active. AID 2178;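 active = average inhibition across replicates above the hit cutoff set in the earlier primary screen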;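 note: 0% = median of test compound wells and 100% = Z-Phe-Ala-diazomethylketone 1 µM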
Target sequence (P07711 whole entry, looked up): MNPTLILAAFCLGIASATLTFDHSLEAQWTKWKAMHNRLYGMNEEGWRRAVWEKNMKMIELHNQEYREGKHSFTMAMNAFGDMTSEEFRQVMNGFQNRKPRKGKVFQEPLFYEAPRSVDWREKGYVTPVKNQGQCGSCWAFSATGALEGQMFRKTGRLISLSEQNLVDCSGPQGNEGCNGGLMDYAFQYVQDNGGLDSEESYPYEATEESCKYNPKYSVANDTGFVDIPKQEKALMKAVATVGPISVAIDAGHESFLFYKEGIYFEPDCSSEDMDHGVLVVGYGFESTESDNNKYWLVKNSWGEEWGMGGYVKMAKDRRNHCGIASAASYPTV
* = called active by the depositor; x = not tested or not shown.

SMILES	HCV NS3 hel inh	UPR XBP1 act	CHOP inh	PfM18AAP inh-1	UPR CHOP act	p97 ATPase inh	PfM18AAP inh-2	CTSL1 counter
O=CN/C=C/c1cc(O)ccc1O	16	-2	-29	61*	1	-4	83*	0
CC(C)CNC(=O)NC1(C(F)(F)F)Oc2ccccc2O1	2	1	50	41*	0	3	-22	1
COc1ccc(Cl)cc1NC(=O)CN1C(=O)NC(Cc2c[nH]c3ccccc23)C1=O (centres undefined)	x	1	x	x	0	x	x	x
CC(C)CCN(C(=O)CNC(=O)c1ccco1)C(C(=O)NC1CCCCC1)c1cccnc1 (centres undefined)	2	-4	x	-2	0	x	x	x
CCOc1ccc(N(CC(=O)Nc2cccc(OC)c2)S(=O)(=O)c2c(C)noc2C)cc1	-11	-5	61	-9	0	-4	x	x
O=c1/c(=C/c2ccco2)sc2n1CN(c1cccc(Br)c1)CN=2	-1	0	-3	11	0	4	x	x
CCN(CC(=O)NC(C)C)C(=O)[C@H](C)NC(=O)c1ccc(Br)cc1	1	-4	-2	-9	0	6	x	x
CCc1cccc(C)c1NC(=O)COC(=O)c1cc([N+](=O)[O-])ccc1N1CCOCC1	x	-3	x	x	1	x	x	x
O=C(NNc1cccc(Cl)n1)Nc1ccc(F)cc1	3	-2	15	52*	0	0	44*	-2
Cc1ccc(N2CSC3=C(C#N)C(c4cccs4)CC(=O)N3C2)cc1 (centres undefined)	21	3	27	33*	0	8	-6	6
COc1cccc(OCC(=O)NNC(=O)c2ccc3ccccc3c2O)c1	11	-2	x	37*	0	x	-17	-5
O=C(Cn1cnc2ccccc2c1=O)Nc1nnc(C2CC2)s1	5	-2	6	4	1	5	x	x
Fc1ccc(C[n+]2csc3ccccc32)cc1	-1	3	27	36*	4	2	-5	-1
CC(C)c1nc2sc3c(NCc4ccccc4)ncnc3c2c2c1COC(C)(C)C2	-5	7	65	8	-3	0	x	x
COc1ccc(N(C(=O)CSCC(=O)Nc2cc(C)on2)C(C(=O)NC2CCCCC2)c2ccc(O)c(O)c2)cc1 (centres undefined)	6	1	26	61*	0	8	48*	1
Cc1ccc(C(=S)N2CCN(Cc3ccccc3)CC2)cc1	-5	-4	11	52*	-2	3	-6	6
CCC(C)n1ncn(-c2ccc(N3CCN(c4ccc(O)cc4)CC3)cc2)c1=O (centres undefined)	17	-2	-28	34*	0	0	-22	-5
Cn1c(=O)c2c(SCc3ccccn3)nc(C3CC3)nc2n(C)c1=O	-4	7	30	-3	-2	2	x	x
Cn1c(/C=C/c2cccc([N+](=O)[O-])c2)c([N+](=O)[O-])c(=O)n(C)c1=O	9	-3	x	24	0	x	x	x
CC(C)C1NC(C(=O)O)Cc2c1[nH]c1ccccc21 (centres undefined)	-25	3	x	37*	-1	x	29*	-1
CN(C)S(=O)(=O)c1ccc(Cl)c(NC(=O)CNC2(C)CCS(=O)(=O)C2)c1 (centres undefined)	x	1	x	x	0	x	x	x
Cc1snc(SCC(=O)c2ccc([N+](=O)[O-])cc2)c1C#N	14	2	6	45*	4	6	-22	6
O=C(Cc1ccccc1)NCC(=O)OCC(=O)c1ccc([N+](=O)[O-])cc1	5	0	-1	39*	2	2	4	-10
COc1ccc(C(=O)/C=C2/C(=O)Nc3ccccc32)cc1	-13	16	x	10	20	x	x	x
N#CCN(C(=O)COC(=O)CCCNC(=O)c1ccc(Cl)cc1)c1ccccc1	x	2	x	x	-1	x	x	x
SMILES	HCV NS3 hel inh	UPR XBP1 act	CHOP inh	PfM18AAP inh-1	UPR CHOP act	p97 ATPase inh	PfM18AAP inh-2	CTSL1 counter
CCN(CC)c1ccc(N=Cc2ccc(N(CC)CC)cc2O)cc1	35	-1	-3	43*	1	0	-22	-2
N#C/C(=C/c1ccc(N2CCCCC2)cc1)c1cccc(F)c1	-4	5	26	-1	9	1	x	x
NS(=O)(=O)c1ccc(Nc2nc(-c3ccc(O)cc3)cs2)cc1	3	-2	46	45*	3	7	44*	-2
CCOC(=O)c1cnc(-n2nc(C)cc2C)nc1Nc1ccc(C)cc1	2	x	-15	0	x	4	x	x
O=c1c2cn[nH]c2[nH]c(=S)n1-c1ccccc1Cl	-6	1	4	37*	0	3	21	1
Cc1c(C(=O)O)cccc1-n1c(C)cc(/C=N/Nc2ccc([N+](=O)[O-])cn2)c1C	30	-1	10	59*	1	4	-17	6
CCN(CC)S(=O)(=O)c1ccc(C(=O)Nn2cnnc2)cc1	12	-3	x	81*	-2	x	75*	7
CCOC(=O)c1cc(C(=O)Nc2sc3c(c2C#N)CCCC3)nn1C	11	-6	x	37*	1	x	-39	-4
Cc1cc(C(F)(F)F)cc(NNC(=O)NC(=O)c2c(F)cccc2Cl)n1	-14	4	-1	42*	2	4	-3	6
Cc1ccc(CCN2CC(C(=O)NC3CCCCC3)CC2=O)cc1 (centres undefined)	6	-1	x	-4	2	x	x	x
COc1ccc(NC(=S)NNc2ccc([N+](=O)[O-])cc2S(=O)(=O)Nc2ccc(C)cc2C)cc1	7	-1	57	39*	-1	2	32*	2
Cc1cc(C)c(NC(=S)NCC2CCN(C(C)c3ccccc3)C2)c(C)c1 (centres undefined)	-18	0	-5	53*	-1	-1	3	-2
O=C(c1ccccc1)c1ccc(NCCCn2ccnc2)c([N+](=O)[O-])c1	-7	0	x	0	-1	x	x	x
CNC(=O)c1c(C)[nH]c(=S)c(C#N)c1-c1ccco1	19	-1	2	27	2	13	x	x
N#Cc1c(-c2ccc(Cl)cc2)cc(-c2cccs2)nc1SCC(=O)O	5	-2	x	36*	-2	x	-2	-2

Source: PubChem BioAssay (several laboratories)
